ChEMBL document CHEMBL1123237 (J Med Chem, 1986)

Tests used:
Type in all cases: functional, Artery
[1] = tested on: Rattus norvegicus; experiment: Baseline mean aortic blood pressure in conscious renal (1clip/2kidney) hypertensive rats at dose 30 mg/kg administered orally; conditions: route oral
Outline: (§1)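 Oral dosing in rats cannulated for aortic blood pressure monitoring. Only rats with mean aortic pressure >160 mmHg were used; they weighed 280-320 g at cannulation. Rats had free access to standard chow and tap water on a 12-h dark/12-h light cycle. The value is the pre-dose mean aortic pressure, given as mean ± 1 SEM; 3-6 rats per dose.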

[2] = tested on: Rattus norvegicus; experiment: Maximum change aortic blood pressure in conscious renal (1clip/2kidney) hypertensive rats at dose 30 mg/kg administered orally; conditions: route oral
[3] = tested on: Rattus norvegicus; experiment: Baseline mean aortic blood pressure in conscious renal (1clip/2kidney) hypertensive rats at dose 10 mg/kg administered orally.; outline: as §1
[4] = tested on: Rattus norvegicus; experiment: Maximum change aortic blood pressure in conscious renal (1clip/2kidney) hypertensive rats at dose 10 mg/kg administered orally at 10 hr.; conditions: route oral
[5] = tested on: Rattus norvegicus; experiment: Maximum change aortic blood pressure in conscious renal (1clip/2kidney) hypertensive rats at dose 3 mg/kg administered orally at 5 hr.; conditions: route oral
[6] = tested on: Rattus norvegicus; experiment: Maximum change aortic blood pressure in conscious renal (1clip/2kidney) hypertensive rats at dose 1 mg/kg administered orally at 8 hr.; conditions: route oral
[7] = tested on: Rattus norvegicus; experiment: Maximum change aortic blood pressure in conscious renal (1clip/2kidney) hypertensive rats at dose 0.3 mg/kg administered orally at 5 hr.; conditions: route oral
[8] = tested on: Rattus norvegicus; experiment: Baseline mean aortic blood pressure in conscious renal (1clip/2kidney) hypertensive rats at dose 1 mg/kg administered orally.; outline: as §1
[9] = tested on: Rattus norvegicus; experiment: Maximum change aortic blood pressure in conscious renal (1clip/2kidney) hypertensive rats at dose 10 mg/kg administered orally at 4 hr.; conditions: route oral
[10] = tested on: Rattus norvegicus; experiment: Baseline mean aortic blood pressure in conscious renal (1clip/2kidney) hypertensive rats at dose 0.3 mg/kg administered orally.; outline: as §1
[11] = tested on: Rattus norvegicus; experiment: Baseline mean aortic blood pressure in conscious renal (1clip/2kidney) hypertensive rats at dose 3 mg/kg administered orally.; outline: as §1
[12] = tested on: Rattus norvegicus; experiment: Baseline mean aortic blood pressure in conscious renal (1clip/2kidney) hypertensive rats at dose 30 mg/kg administered orally.; outline: as §1
[13] = tested on: Rattus norvegicus; experiment: Maximum change aortic blood pressure in conscious renal (1clip/2kidney) hypertensive rats at dose 30 mg/kg administered orally at 9 hr.; conditions: route oral
[14] = tested on: Rattus norvegicus; experiment: Maximum change aortic blood pressure in conscious renal (1clip/2kidney) hypertensive rats at dose 1 mg/kg administered orally at 4 hr.; conditions: route oral
[15] = tested on: Rattus norvegicus; experiment: Maximum change aortic blood pressure in conscious renal (1clip/2kidney) hypertensive rats at dose 0.3 mg/kg administered orally at 10 hr.; conditions: route oral
[16] = tested on: Rattus norvegicus; experiment: Maximum change aortic blood pressure in conscious renal (1clip/2kidney) hypertensive rats at dose 10 mg/kg administered orally at 5 hr; conditions: route oral
[17] = tested on: Rattus norvegicus; experiment: Maximum change aortic blood pressure in conscious renal (1clip/2kidney) hypertensive rats at dose 1 mg/kg administered orally at 6 hr.; conditions: route oral
[18] = tested on: Rattus norvegicus; experiment: Maximum change aortic blood pressure in conscious renal (1clip/2kidney) hypertensive rats at dose 3 mg/kg administered orally at 6 hr.; conditions: route oral
[19] = tested on: Rattus norvegicus; experiment: Maximum change aortic blood pressure in conscious renal (1clip/2kidney) hypertensive rats at dose 10 mg/kg administered orally at 6 hr.; conditions: route oral
[20] = tested on: Rattus norvegicus; experiment: Maximum change aortic blood pressure in conscious renal (1clip/2kidney) hypertensive rats at dose 30 mg/kg administered orally at 10 hr; conditions: route oral
[21] = tested on: Rattus norvegicus; experiment: Maximum change aortic blood pressure in conscious renal (1clip/2kidney) hypertensive rats at dose 1 mg/kg administered orally at 10 hr; conditions: route oral
[22] = tested on: Rattus norvegicus; experiment: Baseline mean aortic blood pressure in conscious renal (1clip/2kidney) hypertensive rats at dose 1 mg/kg administered orally; conditions: route oral; outline: as §1
[23] = tested on: Rattus norvegicus; experiment: Maximum change aortic blood pressure in conscious renal (1clip/2kidney) hypertensive rats at dose 0.3 mg/kg administered orally at 2 hr.; conditions: route oral
[24] = tested on: Rattus norvegicus; experiment: Maximum change aortic blood pressure in conscious renal (1clip/2kidney) hypertensive rats at dose 3 mg/kg administered orally at 8 hr.; conditions: route oral
[25] = tested on: Rattus norvegicus; experiment: Maximum change aortic blood pressure in conscious renal (1clip/2kidney) hypertensive rats at dose 30 mg/kg administered orally at 8 hr.; conditions: route oral
[26] = tested on: Rattus norvegicus; experiment: Maximum change aortic blood pressure in conscious renal (1clip/2kidney) hypertensive rats at dose 3 mg/kg administered orally at 2 hr.; conditions: route oral
[27] = tested on: Rattus norvegicus; experiment: Maximum change aortic blood pressure in conscious renal (1clip/2kidney) hypertensive rats at dose 1 mg/kg administered orally at 9 hr.; conditions: route oral
[28] = tested on: Rattus norvegicus; experiment: Maximum change aortic blood pressure in conscious renal (1clip/2kidney) hypertensive rats at dose 30 mg/kg administered orally at 6 hr.; conditions: route oral
[29] = tested on: Rattus norvegicus; experiment: Maximum change aortic blood pressure in conscious renal (1clip/2kidney) hypertensive rats at dose 30 mg/kg administered orally at 6 hr; conditions: route oral
[30] = tested on: Rattus norvegicus; experiment: Maximum change aortic blood pressure in conscious renal (1clip/2kidney) hypertensive rats at dose 1 mg/kg administered orally at 1 hr; conditions: route oral
[31] = tested on: Rattus norvegicus; experiment: Maximum change aortic blood pressure in conscious renal (1clip/2kidney) hypertensive rats at dose 10 mg/kg administered orally at 5 hr.; conditions: route oral
[32] = tested on: Rattus norvegicus; experiment: Maximum change aortic blood pressure in conscious renal (1clip/2kidney) hypertensive rats at dose 1 mg/kg administered orally at 7 hr.; conditions: route oral

Structure (SMILES): CC(CS)C(=O)N1Cc2ccccc2C1C(=O)O (racemic)
- MABP [1]: 165 mmHg
- MABP [2]: 0 mmHg

Structure (SMILES): CCOC(=O)[C@H](CCc1ccccc1)N[C@@H](C)C(=O)N1Cc2ccccc2[C@H]1C(=O)O
- MABP [3]: 200 mmHg
- MABP [4]: -80 mmHg

Structure (SMILES): CCOC(=O)[C@H](CCc1ccccc1)N[C@@H](C)C(=O)N1CCC[C@H]1C(=O)O
- MABP [3]: 199 mmHg
- MABP [5]: -112 mmHg
- MABP [6]: -43 mmHg
- MABP [7]: -79 mmHg
- MABP [8]: 175 mmHg
- MABP [9]: -112 mmHg
- MABP [10]: 201 mmHg
- MABP [11]: 200 mmHg

Structure (SMILES): CCOC(=O)[C@H](CCc1ccccc1)N[C@@H](C)C(=O)N1Cc2ccccc2C[C@@H]1C(=O)O
- MABP [12]: 187 mmHg
- MABP [13]: -20 mmHg

Structure (SMILES): CCOC(=O)[C@H](CCc1ccccc1)N[C@@H](C)C(=O)N1Cc2ccccc2C[C@H]1C(=O)O
- MABP [14]: -54 mmHg
- MABP [3]: 181 mmHg
- MABP [5]: -62 mmHg
- MABP [8]: 196 mmHg
- MABP [15]: -50 mmHg
- MABP [10]: 157 mmHg
- MABP [11]: 188 mmHg
- MABP [16]: -87 mmHg

Structure (SMILES): CCOC(=O)[C@H](CCc1ccccc1)N[C@@H](C)C(=O)N1Cc2cc(OC)c(OC)cc2C[C@H]1C(=O)O [MOEXIPRIL]
- MABP [3]: 205 mmHg
- MABP [17]: -43 mmHg
- MABP [7]: -41 mmHg
- MABP [18]: -39 mmHg
- MABP [19]: -113 mmHg
- MABP [8]: 182 mmHg
- MABP [10]: 201 mmHg
- MABP [11]: 179 mmHg

Structure (SMILES): CCOC(=O)[C@@H](CCc1ccccc1)N[C@@H](C)C(=O)N1Cc2ccccc2C[C@H]1C(=O)O
- MABP [12]: 172 mmHg
- MABP [20]: -11 mmHg

Structure (SMILES): CCOC(=O)C(CCc1ccccc1)NC(C)C(=O)N1Cc2ccccc2CC1C(=O)OCC (stereo unspecified)
- MABP [21]: -69 mmHg
- MABP [22]: 208 mmHg

Structure (SMILES): C[C@H](CS)C(=O)N1CCC[C@H]1C(=O)O [CAPTOPRIL]
- MABP [23]: -25 mmHg

Structure (SMILES): COc1cc2c(cc1OC)CN(C(=O)C(C)NC(CCc1ccccc1)C(=O)O)C(C(=O)O)C2 (stereo unspecified)
- MABP [12]: 181 mmHg
- MABP [3]: 199 mmHg
- MABP [6]: -20 mmHg
- MABP [19]: -52 mmHg
- MABP [8]: 199 mmHg
- MABP [24]: -52 mmHg
- MABP [25]: -107 mmHg
- MABP [11]: 199 mmHg

Structure (SMILES): CCOC(=O)[C@@H](CCc1ccccc1)N[C@@H](C)C(=O)N1Cc2cc(OC)c(OC)cc2C[C@H]1C(=O)O
- MABP [12]: 177 mmHg
- MABP [25]: -15 mmHg

Structure (SMILES): C[C@H](N[C@@H](CCc1ccccc1)C(=O)O)C(=O)N1CCC[C@H]1C(=O)O [ENALAPRILAT ANHYDROUS]
- MABP [26]: -54 mmHg
- MABP [12]: 176 mmHg
- MABP [3]: 188 mmHg
- MABP [19]: -57 mmHg
- MABP [8]: 188 mmHg
- MABP [27]: -51 mmHg
- MABP [28]: -70 mmHg
- MABP [11]: 188 mmHg

Structure (SMILES): CC(NC(CCc1ccccc1)C(=O)O)C(=O)N1Cc2ccccc2C1C(=O)O (stereo unspecified)
- MABP [24]: -74 mmHg
- MABP [11]: 195 mmHg

Structure (SMILES): CCOC(=O)[C@H](CCc1ccccc1)N[C@@H](C)C(=O)N1Cc2cc(OC)c(OC)cc2C[C@@H]1C(=O)O
- MABP [12]: 178 mmHg
- MABP [25]: -16 mmHg

Structure (SMILES): O=C(O)C1c2ccccc2CN1C(=O)CCS (stereo unspecified)
- MABP [1]: 174 mmHg
- MABP [20]: -15 mmHg

Structure (SMILES): CCOC(=O)C(CCc1ccccc1)N1C(=O)C2Cc3ccccc3CN2C(=O)C1C (stereo unspecified) [DIKETOPIPERAZINE DERIVATIVE OF QUINAPRIL]
- MABP [29]: -28 mmHg
- MABP [1]: 186 mmHg

Structure (SMILES): CC(CS)C(=O)N1Cc2ccccc2CC1C(=O)O (stereo unspecified)
- MABP [30]: -45 mmHg
- MABP [8]: 185 mmHg

Structure (SMILES): C[C@H](N[C@@H](CCc1ccccc1)C(=O)O)C(=O)N1Cc2ccccc2C[C@H]1C(=O)O
- MABP [26]: -45 mmHg
- MABP [12]: 192 mmHg
- MABP [3]: 199 mmHg
- MABP [31]: -76 mmHg
- MABP [8]: 199 mmHg
- MABP [13]: -89 mmHg
- MABP [32]: -44 mmHg
- MABP [11]: 199 mmHg
